From PubChem
Rin1 Abl inh: inhibitors of Rin1-Abl protein binding, primary screen, biochemical, TR-FRET | inhibition, % at 7.35 µM | 360,000 tested, 0.4% active | AID 588664, 2011 | Tyrosine-protein kinase ABL1 (Homo sapiens) + Ras and Rab interactor 1 (Homo sapiens), …; in the data active means inhibition above about 5%, passing the limit was not always enough
PKA-R1A act: activators of PKA-R1A holoenzyme, primary screen, biochemical, fluorescence polarization, Cy5-IP20, bovine R1A, mouse PKAc | activation, % at 11.4 µM | PKA-R1A dissociation; scaled: DMSO 0%, 113 µM cGMP 100% | 340,000 tested, 0.083% active | cAMP-dependent protein kinase type I-alpha regulatory subunit (Bos taurus) + …;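 active means percent activation above the mean of all tested compounds plus 3 SD, cut at about 19% in these data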;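 further: higher means more PKAc released from R1A so a rise in polarization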
PKA-R2B activ: activators of PKA-R2B holoenzyme, primary screen, biochemical, fluorescence polarization, Cy5-IP20, human; cAMP-dependent protein kinase catalytic subunit beta (Homo sapiens) + cAMP-dependent …; PKA-R2B holoenzyme dissociation; R2B truncated from residue 108, S112A mutant; 0% DMSO only, 100% 113 µM cGMP; activation, % at 11.4 µM; 340,000 tested, 0.079% active; AID 504700, 2011;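 active means activation above a cutoff set at the mean over all compounds plus 3 SD, cut at about 18% in these data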;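 further: higher means more holoenzyme dissociation and a rise in polarization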
UCH37 DUB inh: inhibitors of human UCH37 deubiquitinase, primary screen, biochemical, Ub-AMC cleavage, fluorescence; inhibition, % (no concentration beside the values); Ubiquitin carboxyl-terminal hydrolase isozyme L5 (Homo sapiens), Q9Y5K5; 330,000 tested, 0.33% active; purified proteasome/UCH37;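 active means mean inhibition over replicate wells above about 20%, limit read from the data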
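Material: Human UCH37 enzyme supplied as purified proteasome complex | Schedule: 30 min compound-proteasome preincubation then 25 min substrate reaction, room temperature | Detection: AMC fluorescence from Ub-AMC cleavage, excitation 355 nm, emission 460 nm | Benchmarks: Wells without proteasome as full block, compound-free enzyme plus substrate as uninhibited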
Large screens that a line does not name were inactive. In the library only some 0.79% were active in any assay of this set; here they are far more common.

COc1ccc(NC(=O)C2OCCc3ccccc32)c(OC)c1 (stereo not given)	none
COc1cc(/C=C2\C(=O)NN(c3ccccc3)C2=O)cc([N+](=O)[O-])c1O	UCH37 DUB inh 21
COCCn1c(SCc2ccc(C(=O)OC)o2)nnc1-c1c[nH]c2ccccc12	Rin1 Abl inh 11
C#CCNC(=O)C1=C[C@@H](c2ccc(Br)cc2)[C@H](CCCO)[C@@H](OCC)O1	UCH37 DUB inh 24
Cc1cc(C)nc(SCC(=O)Nc2ncc(Cc3cccc(Cl)c3Cl)s2)n1	none
Cc1ccccc1-c1nnc(SCC(=O)NC2CCCC2)n1C	none
Cc1nc(Nc2ccc(S(N)(=O)=O)cc2)sc1C(=O)Nc1ccccc1	UCH37 DUB inh 21
COc1ccc(Nc2ccc(Cl)cc2)c(C(=O)O)c1	none
COC(CNC(=O)c1ccc2c3c(onc13)-c1ccccc1C2=O)OC	UCH37 DUB inh 20
O=C(CSc1ncn[nH]1)Nc1nc(-c2ccccc2)cs1	UCH37 DUB inh 28
CCOC(=O)CCCCC(=O)c1[nH]c(=O)[nH]c1C[n+]1ccccc1	none (no result: Rin1 Abl inh, PKA-R1A act, PKA-R2B activ)
CCC(C(=O)Oc1c(C(C)C)cccc1C(C)C)c1ccccc1 (stereo not given)	UCH37 DUB inh 33
CCOc1ccc(CCNC(=O)CCS(=O)(=O)c2ccc(OC)cc2)cc1OCC	UCH37 DUB inh 30
OCC1OC(n2cnc3c(/C=C(\O)c4ccccc4)ncnc32)C(O)C1O (stereo not given)	none (no result: UCH37 DUB inh)
O=C(Nc1ccccc1Cl)C1CC(=O)N(c2ccccc2)C1 (stereo not given)	none (no result: PKA-R1A act, PKA-R2B activ)
C#CCOCCOCCOCCNc1nc(N2CCN(C(=O)CCCCCCCCCCNC(=O)[C@H](CCCCN)n3cc(C[C@@H](C)CC)nn3)CC2)nc(N2CCN(C(=O)CCCCCCCCCCNC(=O)[C@H](CCCN=C(N)N)n3cc(C[C@@H](C)CC)nn3)CC2)n1	none (no result: UCH37 DUB inh)
COc1cc(-n2cnnn2)ccc1S(=O)(=O)N1CCOCC1	none
Brc1ccc(C=Nc2ccc(Nc3ccccc3)cc2)s1	Rin1 Abl inh 7.2
Cc1cc(=O)n(-c2ccc(O)cc2)[nH]1	none
COc1ccccc1Nc1cc2cc(Br)ccc2c(=O)[nH]1	UCH37 DUB inh 21
COc1cc(CO)cc(-c2cc(CO)cc(OC)c2OC)c1OC	UCH37 DUB inh 26
c1coc(-c2nnc(-c3ccco3)nn2)c1	UCH37 DUB inh 32
O=C(Cn1ncc2c1-c1ccccc1OC2)Nc1ccc(S(=O)(=O)N2CCCCC2)cc1	Rin1 Abl inh 12
CC(NC(=O)C1CCN(c2nnc(N3CCCC3=O)s2)CC1)c1ccccc1 (stereo not given)	none
Cc1ncc(C[n+]2csc(CCO)c2C)c(N)n1	none
O=c1oc2ccccc2c2oc3cc(O)c(O)cc3c12	none
O=C(C(=O)c1ccc(O)c(O)c1)c1ccc(O)c(O)c1	UCH37 DUB inh 24
COc1cc(/C=C2\SC(=O)N(Cc3ccc(Cl)cc3)C2=O)cc([N+](=O)[O-])c1O	UCH37 DUB inh 22
CC(=O)c1cccc(-c2ccc3c(=O)[nH]c(Nc4ccccc4)cc3c2)c1	UCH37 DUB inh 31
COc1ccc2c(c1)C(C)=CC(C)(C)N2S(=O)(=O)c1ccc(C)cc1	UCH37 DUB inh 23
Nc1c(N(CCC2=CCCCC2)C(=O)COc2ccc(F)cc2)c(=O)[nH]c(=O)n1Cc1ccccc1	UCH37 DUB inh 24
O=C(NCCCn1ccnc1)c1ccc(-c2cccc(Cl)c2Cl)o1	none
COc1cc(C=NNC(=O)Cc2ccccc2)cc([N+](=O)[O-])c1O	UCH37 DUB inh 22 (no result: Rin1 Abl inh, PKA-R1A act, PKA-R2B activ)
O=C1CCCC/C1=C/Nc1ccc2c(c1)OCO2	none
CCN(C[C@H]1N[C@@](Cc2ccccc2)(C(=O)OC)[C@H]2C(=O)N(C)C(=O)[C@@H]12)C(=O)c1ccc(C(C)(C)C)cc1	none
O=C1c2cccc3cccc(c23)C(=O)C1(O)O	Rin1 Abl inh 14
CCCCC[C@H]1CN(C2CCCCC2)C(=O)[C@@H]1CC(=O)NCc1ccccc1	UCH37 DUB inh 32
O=C(CSC1=NCCS1)NC(c1ccccc1)c1ccccc1	PKA-R1A act 19
CCOC(=O)/C(C#N)=C/C=C1/C=CC=CN1C	UCH37 DUB inh 20
CC1Cc2ccccc2N1C(=O)CSc1nnnn1C(C)C (stereo not given)	none
CCCCCCCCOc1ccc(C2CC(=O)NC2=O)cc1 (stereo not given)	none
Cn1c(N)c(S(=O)(=O)N2CCN(C(=O)c3ccco3)CC2)c(=O)n(C)c1=O	none
